Measured values taken from PMC9426400 (Hepatology Communications, 2022).
Where two headings read alike, the source gives them in different places.

Assays:
[1] = tested on: LX2 human hepatic stellate cell line; experiment: LX2 collagen assay; assay type: cell-based; details: LX-2, read-out: EC50, inhibition of collagen production
Huh7 cells = experiment: FAO assay in Huh7 cells; assay type: cell-based, human; details: for EC50: Homo sapiens; for FAO induction (times): 14C-OA, monotherapy; for Stimulation of FAO: at the concentrations tested
[2] = tested on: FFD-fed dyslipidemic Sprague Dawley rats; experiment: Dyslipidemic rat model; assay type: in vivo; details: for Dose in ACCi combination with significantly reduced hepatic Apoc3 expression: relative to both vehicle and ACCi alone; for Dose inducing PPAR target genes in eWAT: epidydimal white adipose tissue
How it was run: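 Sprague Dawley rats fed FFD plus 4.03% sugar water (2.3% fructose, 1.7% glucose) for 28 days, across three studies. PPAR or THRβ agonists started Day 7 and ACCi Day 14. Circulating TG on Day 22 (serum Study 2, plasma Studies 3–4; n = 5–10/group). Terminal liver TG was taken fed, 8 h post-dose. Liver and eWAT gene expression measured. Nonparametric statistics, p ≤ 0.05.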

subjects with NASH = details: cited from earlier work
FFD-fed C57BL/6 mice = experiment: FFD mouse model of early NASH; assay type: in vivo
rat PPARδ = biological target: T1, rat PPARδ (Rattus norvegicus, UniProt Q62879); experiment: PPAR luciferase reporter assay, rat PPARδ; assay type: cell-based
T1 sequence (Q62879 1-440): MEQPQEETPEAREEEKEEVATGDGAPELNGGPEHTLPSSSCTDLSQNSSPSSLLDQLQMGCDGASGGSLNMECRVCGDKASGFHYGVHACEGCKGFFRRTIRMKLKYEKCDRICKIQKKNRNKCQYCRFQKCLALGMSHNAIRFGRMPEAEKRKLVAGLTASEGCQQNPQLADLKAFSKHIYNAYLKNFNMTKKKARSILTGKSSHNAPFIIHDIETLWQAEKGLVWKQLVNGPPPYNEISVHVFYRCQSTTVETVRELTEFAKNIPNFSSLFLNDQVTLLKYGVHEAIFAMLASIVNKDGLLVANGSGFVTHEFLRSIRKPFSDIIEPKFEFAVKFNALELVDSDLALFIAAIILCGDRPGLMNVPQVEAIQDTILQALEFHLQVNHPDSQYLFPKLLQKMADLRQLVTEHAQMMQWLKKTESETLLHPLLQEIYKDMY

FAO = FAO assay validation with CPT1 inhibitor etomoxir; assay type: cell-based; details: read-out: EC50, block of FAO
[3] = Huh-7, read-out: FAO EC50, Huh7 cells, 14C-OA, monotherapy
[4] = Study 2, combination with ACCi 30 mg/kg, 15 mg/kg Feno, 30 mg/kg Ela

CSc1ccc(C(=O)/C=C/c2cc(C)c(OC(C)(C)C(=O)O)c(C)c2)cc1 [Ela, elafibranor]
EC50 [1]: ~2 µM | EC50 (Huh7 cells; [3]): 10.3 µM | FAO induction (times) (Huh7 cells; Huh7 cells): 1.4 times | Liver TG reduction compared with vehicle [2, 4]: 76% | Dose in ACCi combination with significantly reduced hepatic Apoc3 expression [2]: ≥ 3 mg/kg

COc1ccccc1[C@H](Cn1c(=O)n(C(C)(C)C(=O)O)c(=O)c2c(C)c(-c3ncco3)sc21)OC1CCOCC1 [FIR, Firsocostat]
EC50 (Huh7 cells; Huh-7, read-out: FAO EC50, Huh7 cells, 14C-OA tracer): 0.0327 µM | EC50 (Huh7 cells; Huh-7, read-out: FAO EC50, Huh7 cells, 14C-PA tracer): 0.0166 µM | Reduction in relative liver TG (subjects with NASH; subjects with NASH): 30%

CC(C)OC(=O)C(C)(C)Oc1ccc(C(=O)c2ccc(Cl)cc2)cc1 [Feno, fenofibrate]
Liver total cholesterol content reduction (FFD-fed C57BL/6 mice; Feno^high (150 mg/kg) monotherapy): 57% | Liver total cholesterol content reduction (FFD-fed C57BL/6 mice; Feno^low (50 mg/kg) monotherapy): 49% | Liver TG reduction compared with vehicle [2, 4]: 58% | Dose in ACCi combination with significantly reduced hepatic Apoc3 expression [2]: ≥ 5 mg/kg

CC(C)(Oc1ccc(C(=O)c2ccc(Cl)cc2)cc1)C(=O)O [Fenofibric acid]
Activity in the FAO assay (Huh7 cells; Huh7 cells, up to a concentration of 100 μM): not active

O=C(O)CCCc1cc2cc(Cl)ccc2n1S(=O)(=O)c1ccc2ncsc2c1 [Lani, lanifibranor]
Stimulation of FAO (Huh7 cells; Huh7 cells): did not stimulate FAO | Activation of rat PPARδ (rat PPARδ): did not activate rat PPARδ | NASH resolution (share of subjects) (subjects with NASH; over 24 weeks, vs. 19% placebo): 45% | Fibrosis regression (share of subjects) (subjects with NASH; over 24 weeks, vs. 24% placebo): 42%

CC(C)c1cc(Oc2c(Cl)cc(-n3nc(C#N)c(=O)[nH]c3=O)cc2Cl)n[nH]c1=O [Res, Resmetirom]
EC50 (Huh7 cells; [3]): 46 µM | FAO induction (times) (Huh7 cells; Huh7 cells): 1.6 times | NASH resolution (share of subjects) (subjects with NASH; vs. 6.5% placebo): 27.4% | Liver TG reduction compared with vehicle ([2]; Study 4, 1 mg/kg Res in combination with ACCi 30 mg/kg): 83% | Liver TG reduction compared with vehicle ([2]; Study 4, 3 mg/kg Res in combination with ACCi 30 mg/kg): 88% | Liver TG in combination with ACCi relative to ACCi alone ([2]; dyslipidemic rats, combined with ACCi 30 mg/kg): lowered liver TG relative to ACCi alone | Circulating TG reduction vs. vehicle ([2]; dyslipidemic rats, monotherapy, 3 mg/kg, after 1 week): 50% | Dose in ACCi combination with significantly reduced hepatic Apoc3 expression [2]: 3 mg/kg

CCO[C@@H](Cc1ccc(OCCn2c(C)ccc2-c2ccc(SC)cc2)cc1)C(=O)O [Saro, saroglitazar]
EC50 (Huh7 cells; [3]): 51.5 µM | FAO induction (times) (Huh7 cells; Huh7 cells): 3.6 times | Dose inducing PPAR target genes in eWAT ([2]; dyslipidemic rats): 3 mg/kg | Dose in ACCi combination with significantly reduced hepatic Apoc3 expression [2]: ≥ 0.3 mg/kg

CCO[C@H](COc1ccc(C(F)(F)F)cc1)CSc1ccc(OCC(=O)O)c(C)c1 [Sela, seladelpar]
Stimulation of FAO (Huh7 cells; Huh7 cells): did not stimulate FAO | NASH resolution (share of subjects) (subjects with NASH; over 52 weeks, vs. 8% placebo): 26% | Dose inducing PPAR target genes in eWAT ([2]; dyslipidemic rats): 15 mg/kg | Dose in ACCi combination with significantly reduced hepatic Apoc3 expression [2]: 15 mg/kg

CCOC(=O)[C@@]1(CCCCCCOc2ccc(Cl)cc2)CO1 [etomoxir]
EC50 (FAO): 0.136 µM

CCc1ccc(CCOc2ccc(CC3SC(=O)NC3=O)cc2)nc1 (centres unmarked) [pioglitazone]
NASH resolution (share of subjects) (subjects with NASH; vs. 21% placebo): 47%
